From ChEMBL document CHEMBL3286204, “Lignans from the fruit of Schisandra glaucescens with antioxidant and neuroprotective properties” (J Nat Prod, 2014)
pIC50: −log10 of the molar value. Active and inactive are the calls of the source. No cut-off for these calls is given here.

What was measured:
[1] = target: Amyloid-beta precursor protein (Homo sapiens) (UniProt P05067); assay: Neuroprotective activity against amyloid beta (25 to 35)-induced cell death in human SH-SY5Y cells assessed as cell viability at 0.4 uM after 24 hrs by MTT assay relative to control; type: functional, cell-based
[2] = target: Amyloid-beta precursor protein (Homo sapiens) (UniProt P05067); assay: Neuroprotective activity against amyloid beta (25 to 35)-induced cell death in human SH-SY5Y cells assessed as cell viability at 0.08 uM after 24 hrs by MTT assay relative to control; type: functional, cell-based
[3] = target: Amyloid-beta precursor protein (Homo sapiens) (UniProt P05067); assay: Neuroprotective activity against amyloid beta (25 to 35)-induced cell death in human SH-SY5Y cells assessed as cell viability at 2 uM after 24 hrs by MTT assay relative to control; type: functional, cell-based
[4] = target: Amyloid-beta precursor protein (Homo sapiens) (UniProt P05067); assay: Neuroprotective activity against amyloid beta (25 to 35)-induced cell death in human SH-SY5Y cells assessed as cell viability at 10 uM after 24 hrs by MTT assay relative to control; type: functional, cell-based
[5] = Antioxidant activity assessed as reduction of TPTZ-Fe3+ to TPTZ-Fe2+ at 0.15 to 1.5 mM after 5 mins by FRAP assay; type: functional
[6] = Antioxidant activity assessed as reduction of TPTZ-Fe3+ to TPTZ-Fe2+ after 5 mins by FRAP assay; type: functional
Summary of the method: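 Working reagent prepared fresh from TPTZ solution, TPTZ diluent and detective buffer (1:10:1 v/v), prewarmed to 37 °C. Samples at 0.15–1.5 mM (5 μL) mixed with 180 μL reagent and held 5 min at 37 °C, then A593 read. Activity expressed as FeSO4 equivalents from a FeSO4 standard curve (0.15–5.00 mM).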

[7] = tested on: Radical scavenging activity; assay: Antioxidant activity assessed as 150 uM DPPH free radical scavenging activity under dark condition after 30 mins by microplate reader analysis; type: functional
Summary of the method: (§1)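 Compounds at final 6.25, 12.5, 25, 50, 75 and 100 μM mixed with DPPH (final 150 or 300 μM) in EtOH containing 5% DMSO; EtOH/5% DMSO control. A517 read at steady state after 30 min at room temperature in the dark. Triplicate tests averaged.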

[8] = tested on: Radical scavenging activity; assay: Antioxidant activity assessed as 300 uM DPPH free radical scavenging activity under dark condition after 30 mins by microplate reader analysis; type: functional; summary of the method: as §1

Sequence of Amyloid-beta precursor protein (Homo sapiens) (P05067 whole entry): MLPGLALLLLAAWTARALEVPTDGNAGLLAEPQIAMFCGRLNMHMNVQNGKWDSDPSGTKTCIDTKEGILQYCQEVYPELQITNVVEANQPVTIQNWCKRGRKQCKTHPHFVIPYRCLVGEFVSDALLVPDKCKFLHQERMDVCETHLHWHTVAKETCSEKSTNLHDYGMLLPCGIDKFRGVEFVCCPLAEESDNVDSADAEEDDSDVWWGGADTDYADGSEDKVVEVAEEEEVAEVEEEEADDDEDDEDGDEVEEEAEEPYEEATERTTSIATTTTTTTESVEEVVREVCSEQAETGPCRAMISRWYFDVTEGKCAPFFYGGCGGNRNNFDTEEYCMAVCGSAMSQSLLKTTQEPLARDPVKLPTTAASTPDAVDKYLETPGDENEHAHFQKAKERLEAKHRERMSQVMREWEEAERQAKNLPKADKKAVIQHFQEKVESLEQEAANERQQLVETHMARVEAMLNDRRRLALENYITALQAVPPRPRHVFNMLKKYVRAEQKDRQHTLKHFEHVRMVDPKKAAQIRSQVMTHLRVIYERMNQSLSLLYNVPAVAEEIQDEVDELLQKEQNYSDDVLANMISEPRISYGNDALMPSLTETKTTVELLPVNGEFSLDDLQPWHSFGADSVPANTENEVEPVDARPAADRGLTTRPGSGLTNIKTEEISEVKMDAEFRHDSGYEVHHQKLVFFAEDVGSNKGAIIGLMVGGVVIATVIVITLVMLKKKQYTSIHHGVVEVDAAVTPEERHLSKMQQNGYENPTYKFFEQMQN

pIC50 [7]	pIC50 [8]	Compound	Activity [1] [%]	Activity [2] [%]	Activity [3] [%]	Activity [4] [%]	Activity [5]	Activity [6]
–	–	COc1ccc(C(=O)O[C@@H](c2ccc3c(c2)OCO3)[C@H](C)C(C)=O)cc1OC	65.4	58.3	68.9	66.8	inactive	–
–	–	COc1ccc(C[C@@H](C)[C@@H](C)Cc2ccc3c(c2)OCO3)cc1OC	62.2	58.1	61.1	61.9	inactive	–
–	–	OC[C@H](Cc1ccc2c(c1)OCO2)[C@H](CO[C@@H]1O[C@H](CO[C@@H]2O[C@@H](CO)[C@H](O)[C@H]2O)[C@@H](O)[C@H](O)[C@H]1O)Cc1ccc2c(c1)OCO2	59.2	58	62	58.3	inactive	–
4.43	4.08	COc1cc([C@@H]2c3cc(OC)c(O)cc3C=C(C)[C@H]2C)ccc1O	60.7	58.6	62.1	65.2	–	Dose-dependent effect
4.80	4.46	COc1cc(C[C@@H](C)[C@@H](C)Cc2ccc(O)c(OC)c2)ccc1O [MESODIHYDROGUAIARETIC ACID]	63.8	62.2	69.2	68.3	–	Dose-dependent effect
–	–	Cc1c(C)c2c(c(C)c1O)CCC(C)(C(=O)O)O2 (stereo unspecified)	–	–	–	–	Active	–
–	–	COc1ccc([C@H]2c3cc4c(cc3C[C@@H](C)[C@@H]2C)OCO4)cc1OC	58.2	57.4	59.8	58.7	inactive	–
–	–	COc1ccc([C@H]2O[C@H](c3ccc4c(c3)OCO4)[C@@H](C)[C@H]2C)cc1OC	58.1	58.2	58.6	60.4	inactive	–
–	–	COc1ccc([C@H](OC(=O)c2ccc3c(c2)OCO3)[C@H](C)C(C)=O)cc1OC	–	–	–	–	inactive	–
4.48	4.12	COc1cc(C[C@H](C)[C@H](C)Cc2ccc3c(c2)OCO3)ccc1O [AUSTROBAILIGNAN 6]	61.5	57	61.8	64.4	–	Dose-dependent effect
3.74	3.44	COc1cc([C@H]2c3cc4c(cc3C[C@@H](C)[C@@H]2C)OCO4)ccc1O	59.9	57.7	60.5	60.5	–	Dose-dependent effect
4.57	4.21	VITAMIN E	–	–	–	–	–	–
4.63	4.35	COc1cc([C@H]2O[C@H](c3ccc4c(c3)OCO4)[C@@H](C)[C@H]2C)ccc1O	–	–	–	–	–	Dose-dependent effect
4.61	4.23	O=C1O[C@H]([C@@H](O)CO)C(O)=C1O [ASCORBIC ACID]	55.6	54.1	58.5	58	–	–
–	–	OC[C@H](Cc1ccc2c(c1)OCO2)[C@H](CO[C@@H]1O[C@H](CO)[C@@H](O)[C@H](O)[C@H]1O)Cc1ccc2c(c1)OCO2	64	65	63.1	65.2	inactive	–
